This is an account of results in ChEMBL document CHEMBL2311478, “Macrolactonolides: a novel class of anti-inflammatory compounds” (Bioorg Med Chem, 2013).

In data set [1] the test system is PBMC. Description: Antiinflammatory activity in human PBMC assessed as inhibition of PHA-induced IL-5 production after 48 hrs. Type of data set: functional, cell-based. A digest of the protocol: (§1)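 Thawed cryopreserved human PBMCs were preincubated 1 h at 37 °C, 5% CO2, then exposed to test compound for 1 h before LPS, anti-CD3 or PHA stimulation. Supernatants were collected at 6, 24 or 48 h according to each cytokine's peak, and cytokines quantified by Luminex multiplex bead assay. 10-point titration starting at 20 µM, in duplicate, with constant DMSO. Parallel Alamar Blue cytotoxicity check under 48 h PHA.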

Data set [2] concerns PBMC. Description: Antiinflammatory activity in human PBMC assessed as inhibition of PHA-induced IP-10 production after 24 hrs. Type of data set: functional, cell-based. A digest of the protocol: as §1
Data set [3] concerns Rattus norvegicus. Description: Antiinflammatory activity against ovalbumin-induced airway allergic Brown-Norway rat model assessed as decrease of eosinophil peroxidase activity in bronchoalveolar lavage fluid at 32 mg/kg administered intranasally as dry powder measured on day 29 after ovalbumin challenge. Type of data set: functional, Lung. Further details: scale not given: the % may be the effect or the level left.

The nature of data set [4]: Tmax in Balb/c mouse blood at 2 mg/kg, administered intranasally. Type of data set: ADME, organism-based. Further details: dose 2 mg/kg. As to conditions: whole blood, inhaled or intranasal. A digest of the protocol: (§2)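 Male Balb/c mice (21–25 g) dosed intranasally with freshly prepared formulation in 1% DMSO plus 0.125% CMC. Terminal bleeding and lung collection from 5 min to 72 h. K2EDTA blood taken as blood aliquots or spun for plasma. Lung homogenised 1:5 in water. Samples were protein-precipitated with acetonitrile/methanol (2:1) plus roxithromycin internal standard and quantified by LC–MS/MS. LLOQ 0.5 ng/mL (blood/plasma) and 2.5 ng/mL (lung).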

A further data set has as its system Streptococcus pneumoniae. Description: Antibacterial activity against inducible-resistant to macrolide, licosamide and streptogramin Streptococcus pneumoniae 134 GR-M by broth microdilution method. Type of data set: functional. A digest of the protocol:
(§3)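 MICs by CLSI broth microdilution with double dilutions, except that Streptococcus medium used 5% horse serum in place of lysed blood. Bacteria were pre-grown on Columbia agar with 5% sheep blood (streptococci) or Mueller–Hinton agar (staphylococci).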
Background: Dilution methods test growth across graded concentrations, often in twofold steps.

The subject of the next data set is Haemophilus influenzae. Description: Antibacterial activity against Haemophilus influenzae ATTC 49247 by broth microdilution method. The class given is functional. A digest of the protocol:
(§4)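 CLSI broth microdilution with double dilutions in 96-well plates. For streptococci, 5% horse serum replaced lysed blood in the medium. Inocula were grown on Columbia agar with 5% sheep blood for streptococci, Mueller–Hinton chocolate agar for H. influenzae, and Mueller–Hinton agar for staphylococci. Read-out is MIC in mg/L.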

Data set [5] has as its system PBMC. Put plainly: Antiinflammatory activity in human PBMC assessed as inhibition of PHA-induced IL-13 production after 24 hrs. Type of data set: functional, cell-based. A digest of the protocol: as §1
For data set [6], the system named is PBMC. Put plainly: Antiinflammatory activity in human PBMC assessed as inhibition of LPS-induced IL-1beta production after 6 hrs. The class given is functional, cell-based. A digest of the protocol:
as §1

The nature of data set [7]: Ratio of drug AUC lung to blood in Balb/c mouse at 2 mg/kg, administered intranasally. As to conditions: lung and blood, inhaled or intranasal.
Data set [8] in a line: Tmax in Balb/c mouse plasma at 2 mg/kg, administered intranasally. The class given is ADME, organism-based. Further details: dose 2 mg/kg. The note with it: inhaled or intranasal. A digest of the protocol: as §2
The subject of data set [9] is PBMC. Put plainly: Antiinflammatory activity in human PBMC assessed as inhibition of PHA-induced IL-3 production after 48 hrs. The class given is functional, cell-based. A digest of the protocol:
as §1

The test system of data set [10] is Rattus norvegicus. Put plainly: Antiinflammatory activity against ovalbumin-induced airway allergic Brown-Norway rat model assessed as decrease of neutrophils in bronchoalveolar lavage fluid at 32 mg/kg administered intranasally as dry powder measured on day 29 after ovalbumin challenge. Type of data set: functional, organism-based. Further details: dose 32 mg/kg. A digest of the protocol:
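Brown-Norway rats sensitised by OVA injection on day 1, boosted on days 14 and 20. Treatment with 32 mg/kg or air control on day 27, followed 1 h later by 60 min OVA inhalation challenge. BAL cells differentiated about 48 h post-challenge (day 29). Comparison was against a sensitised, challenged, untreated group. Mean + SD, n = 10, Dunnett test.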

Data set [11] relates to PBMC. Description: Antiinflammatory activity in human PBMC assessed as inhibition of PHA-induced MCP-1 production after 24 hrs. The class given is functional, cell-based. A digest of the protocol: as §1
In another data set the target is T1, Glucocorticoid receptor (Homo sapiens, UniProt P04150).
T1 sequence (P04150 whole entry): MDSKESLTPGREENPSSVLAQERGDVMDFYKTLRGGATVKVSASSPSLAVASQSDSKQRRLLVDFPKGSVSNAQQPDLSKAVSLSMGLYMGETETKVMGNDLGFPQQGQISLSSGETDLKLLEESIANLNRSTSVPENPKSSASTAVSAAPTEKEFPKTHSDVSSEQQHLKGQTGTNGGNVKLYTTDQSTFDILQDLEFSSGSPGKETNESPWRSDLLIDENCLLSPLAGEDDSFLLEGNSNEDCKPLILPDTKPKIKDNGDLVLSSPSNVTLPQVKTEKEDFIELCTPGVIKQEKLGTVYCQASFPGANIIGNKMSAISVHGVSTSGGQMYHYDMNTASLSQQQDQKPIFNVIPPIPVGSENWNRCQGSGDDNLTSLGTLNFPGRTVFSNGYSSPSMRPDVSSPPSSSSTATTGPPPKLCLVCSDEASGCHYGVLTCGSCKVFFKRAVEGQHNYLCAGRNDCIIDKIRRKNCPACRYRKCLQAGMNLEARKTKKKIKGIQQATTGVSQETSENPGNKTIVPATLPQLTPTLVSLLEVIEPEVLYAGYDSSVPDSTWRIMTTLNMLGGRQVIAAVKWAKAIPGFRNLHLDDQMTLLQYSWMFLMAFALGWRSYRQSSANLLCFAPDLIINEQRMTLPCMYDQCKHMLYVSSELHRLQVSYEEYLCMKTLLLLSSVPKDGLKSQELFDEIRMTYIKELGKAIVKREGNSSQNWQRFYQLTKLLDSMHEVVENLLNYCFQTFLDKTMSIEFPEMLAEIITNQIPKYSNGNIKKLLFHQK
Description: Binding affinity to glucocorticoid receptor (unknown origin) by fluorescence polarization competitive binding assay. (In general: Polarisation of emitted light reports the rotation of a fluorescent probe.)

The nature of data set [12]: AUC (0 to infinity) in Balb/c mouse lung at 2 mg/kg, administered intranasally. The class given is ADME, organism-based. More on the design: time infinity, route nasal, dose 2 mg/kg. The note with it: inhaled or intranasal. A digest of the protocol: as §2
Data set [13] in a line: AUC (0 to infinity) in Balb/c mouse plasma at 2 mg/kg, administered intranasally. The class given is ADME, organism-based. The note with it: inhaled or intranasal. More on the design: time infinity, route nasal, dose 2 mg/kg. A digest of the protocol:
as §2

Data set [14] deals with PBMC. Put plainly: cells. As to conditions: Homo sapiens, 48 h. Type of data set: functional, cell-based.
Data set [15] is described as follows: Drug uptake in mouse J774A1 cells at 10 uM after 3 hrs by LC-MS/MS method. Type of data set: ADME, cell-based. The note with it: j774.a1, 3 h. A digest of the protocol: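 Uptake in J774A.1 macrophages seeded two days before at 2 × 10^5 cells/well. Cells were exposed to 10 µM compound for 3 h in DMEM/25 mM Hepes without supplements, washed with ice-cold PBS and lysed in 0.5% Triton X-100. Lysate was measured by LC–MS/MS, using a cell volume of 1.68 µL per 10^6 cells. Result is the I/E ratio, with E taken as 10 µM.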

The subject of data set [16] is Streptococcus pyogenes. Description: Antibacterial activity against constitutive-resistant to macrolide, licosamide and streptogramin Streptococcus pyogenes 166 GR-Micro by broth microdilution method. Type of data set: functional. A digest of the protocol:
as §3

For data set [17], the system named is PBMC. Put plainly: Antiinflammatory activity in human PBMC assessed as inhibition of PHA-induced IFNgamma production after 24 hrs. The class given is functional, cell-based. A digest of the protocol: as §1
Data set [18] concerns Streptococcus pyogenes. Description: Antibacterial activity against erythromycin susceptible Streptococcus pyogenes 3565 by broth microdilution method. Type of data set: functional. A digest of the protocol:
as §4

Data set [19] relates to Rattus norvegicus. Description: Antiinflammatory activity against ovalbumin-induced airway allergic Brown-Norway rat model assessed as decrease of total cell in bronchoalveolar lavage fluid at 32 mg/kg administered intranasally as dry powder measured on day 29 after ovalbumin challenge (reference value: 53.1%). Type of data set: functional, Lung. More on the design: scale not given: the % may be the effect or the level left.

Data set [20] in a line: Half life in Balb/c mouse lung at 2 mg/kg, administered intranasally. The class given is ADME, organism-based. More on the design: dose 2 mg/kg. The note with it: inhaled or intranasal. A digest of the protocol:
as §2

In brackets after ≈: the same amount, converted by molar mass. Activity calls are given as the source filed them. The rule behind the calls is not given here. Some results are limits rather than exact numbers.

Consider `CC[C@H]1OC(=O)[C@H](C)[C@@H](O[C@H]2C[C@@](C)(OC)[C@@H](O)[C@H](C)O2)[C@H](C)[C@@H](O[C@@H]2O[C@H](C)C[C@H](N(C)C)[C@H]2O)[C@](C)(O)C[C@@H](C)CN(CCCNC(=O)[C@H]2[C@H](C)C[C@H]3[C@@H]4CCC5=CC(=O)C=C[C@]5(C)[C@@]4(F)[C@@H](O)C[C@@]32C)[C@H](C)[C@@H](O)[C@]1(C)O`, for which the EC50 with PBMC [1] is 606 nM; in the data set with PBMC [2] it was greater than 20000 nM; in the data set with PBMC [5] it was 420 nM; in the data set with PBMC [6], greater than 20000 nM; in the data set with PBMC [9], 1270 nM; in the data set on PBMC [11], 19000 nM. Further, the EC50 on Glucocorticoid receptor was determined as 4160 nM; in the data set on PBMC [14], 110 nM; with PBMC [17], 67 nM. For the same compound, the values for the Activity in the data set with Rattus norvegicus [3] and in the data set on Rattus norvegicus [19] were 50% and 43.6%, respectively. For the same compound, the Tmax in data set [4] and in [8] was 15 min each time. For the same compound, the MIC was greater than 64 µg/mL in the data set on Streptococcus pneumoniae, 64 µg/mL (≈ 56.3 µM) in the data set with Haemophilus influenzae, greater than 64 µg/mL against Streptococcus pyogenes [16] and 0.25 µg/mL (≈ 0.22 µM) against Streptococcus pyogenes [18]. In addition, the lung-to-blood AUC ratio in data set [7] came out at 53. Further, the result with Rattus norvegicus [10] was Active. For the same compound, the AUC(0-inf) worked out at 9680 ng·h/mL in [12] and 181 ng·h/mL in [13]. Besides, the Drug uptake entry in data set [15] is on record as “Active”. Further, the half-life in data set [20] is 1200 min.

What is called EC50 is the concentration that produces a half-maximal response. A word on the Tmax: it is the time from dosing to the highest level. By AUC(0-inf) is commonly meant total exposure, with the tail of the curve extrapolated. The term half-life denotes the time in which the quantity being followed falls by half.
